For 25 compounds, inhibition, IC50 and Activity results are on record in ChEMBL document CHEMBL4152221, “Synthesis and structure-activity relationship of furoquinolinediones as inhibitors of Tyrosyl-DNA phosphodiesterase 2 (TDP2)” (Eur J Med Chem, 2018).

Assay [1] deals with T1, Tyrosyl-DNA phosphodiesterase 2 (Homo sapiens) (UniProt O95551).
T1 sequence (whole entry): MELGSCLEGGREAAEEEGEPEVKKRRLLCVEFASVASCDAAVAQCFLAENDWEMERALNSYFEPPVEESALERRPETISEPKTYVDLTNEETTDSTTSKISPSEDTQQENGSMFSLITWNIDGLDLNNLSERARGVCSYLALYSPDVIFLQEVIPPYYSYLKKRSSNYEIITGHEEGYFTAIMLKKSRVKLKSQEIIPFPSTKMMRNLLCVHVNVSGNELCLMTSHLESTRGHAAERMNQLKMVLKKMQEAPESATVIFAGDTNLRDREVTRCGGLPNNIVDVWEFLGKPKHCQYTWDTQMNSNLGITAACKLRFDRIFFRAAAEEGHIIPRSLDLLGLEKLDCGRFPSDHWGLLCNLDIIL
Description: Inhibition of recombinant human TDP2 at 111 uM using alpha-[32P]-cordycepin-3'-labeled TY18 as substrate after 15 mins by PAGE analysis. The procedure, abridged: (§1)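 32P-cordycepin-3'-labeled TY18 substrate at 1 nM with 25 pM recombinant human TDP2, 15 min at room temperature. Buffer: 50 mM Tris-HCl pH 7.5, 80 mM KCl, 5 mM MgCl2, 0.1 mM EDTA, 1 mM DTT, 40 μg/mL BSA, 0.01% Tween 20. Six or eight three-fold dilutions up to 111 μM. Gel densitometry; IC50 is mean ± SD of ≥3 independent experiments. Positive control: SV-163.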

Assay [2] has as its target T2, Tyrosyl-DNA phosphodiesterase 2 (Homo sapiens, UniProt O95551).
T2 sequence (O95551 whole entry): T1 sequence (whole entry)
Nature of the assay: Inhibition of human TDP2 expressed in TDP2 deficient chicken DT40 whole cell extracts using TY19 DNA as substrate after 15 mins by PAGE analysis. In short, it runs like this:
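Extract from 1×10^7 TDP2-knockout DT40 cells complemented with human TDP2, lysed 15 min on ice, spun at 12000 g for 10 min, stored at -80 °C. TY19 substrate at 1 nM with 5 μg/mL extract, ±inhibitor, 15 min at room temperature in LMP2 buffer. Gel densitometry. IC50 is mean ± SD of ≥3 independent experiments.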

In assay [3] the target is T3, Tyrosyl-DNA phosphodiesterase 1 (Homo sapiens, UniProt Q9NUW8). Nature of the assay: Inhibition of recombinant TDP1 (unknown origin) at 111 uM using 5'-[32P]-labeled N14Y as substrate after 15 mins by PAGE analysis. The procedure, abridged:
(§2)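 5'-32P-labeled N14Y (3'-phosphotyrosyl single-stranded oligo) at 1 nM with 10 pM recombinant TDP1, 15 min at room temperature. Three-fold dilutions up to 111 μM. Gels scanned and quantified by densitometry. Positive control: AM-8-3.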

Assay [4] addresses T2, Tyrosyl-DNA phosphodiesterase 2. Description: (§3) Inhibition of recombinant human TDP2 using TY18 (alpha-[32P]-cordycepin-3'-labeled) as substrate after 15 mins by PAGE analysis. In short, it runs like this: as §1
Assay [5] deals with T1, Tyrosyl-DNA phosphodiesterase 2 (Homo sapiens). The description is as §3. In short, it runs like this:
as §1

Assay [6] has as its target T4, DNA topoisomerase 1 (Homo sapiens) (UniProt P11387).
T4 sequence (whole entry): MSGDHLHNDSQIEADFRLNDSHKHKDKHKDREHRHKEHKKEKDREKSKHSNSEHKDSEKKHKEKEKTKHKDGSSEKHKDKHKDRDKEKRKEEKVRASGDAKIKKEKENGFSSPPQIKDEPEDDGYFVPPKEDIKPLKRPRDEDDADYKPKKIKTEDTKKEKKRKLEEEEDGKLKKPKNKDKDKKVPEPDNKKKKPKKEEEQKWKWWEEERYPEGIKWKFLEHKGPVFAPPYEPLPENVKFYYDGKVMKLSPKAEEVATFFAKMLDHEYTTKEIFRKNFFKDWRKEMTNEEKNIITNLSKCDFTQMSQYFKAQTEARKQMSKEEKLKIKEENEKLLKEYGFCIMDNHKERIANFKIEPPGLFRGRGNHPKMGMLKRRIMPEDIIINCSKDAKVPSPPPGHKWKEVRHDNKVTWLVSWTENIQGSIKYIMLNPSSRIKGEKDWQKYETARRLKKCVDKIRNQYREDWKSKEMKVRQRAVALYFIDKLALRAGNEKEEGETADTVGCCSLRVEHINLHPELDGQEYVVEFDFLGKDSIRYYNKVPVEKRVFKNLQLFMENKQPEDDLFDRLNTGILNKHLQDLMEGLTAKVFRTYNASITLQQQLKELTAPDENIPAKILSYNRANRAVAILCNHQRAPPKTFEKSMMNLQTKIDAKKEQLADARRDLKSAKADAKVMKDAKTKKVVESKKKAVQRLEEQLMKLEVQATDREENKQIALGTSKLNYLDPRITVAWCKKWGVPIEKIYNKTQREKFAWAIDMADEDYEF
Description: Inhibition of Top1 (unknown origin) assessed as decrease in relaxation of supercoiled pBR322 DNA at 25 uM. In short, it runs like this:
(§4)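 Supercoiled pBR322 plasmid incubated with TOP1 or TOP2 enzyme, with or without test compound at 25 μM. Relaxed and supercoiled forms separated on agarose gel. Positive controls: camptothecin for TOP1, etoposide for TOP2.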

For another assay, the species on record is Homo sapiens. Description: Inhibition of Top2 (unknown origin) assessed as decrease in relaxation of supercoiled pBR322 DNA at 25 uM. In short, it runs like this: as §4
Assay [7] concerns the target T3, Tyrosyl-DNA phosphodiesterase 1. Nature of the assay: Inhibition of recombinant TDP1 (unknown origin) using 5'-[32P]-labeled N14Y as substrate after 15 mins by PAGE analysis. In short, it runs like this: as §2
Assay [8] concerns the target DNA topoisomerase 2-alpha (Homo sapiens) (UniProt P11388). Nature of the assay: Poisoning activity at Top2alpha in human CCRF-CEM cells assessed as TOP2-DNA covalent cleavage complex up to 50 uM after 2 hrs by Western blot analysis based ICE assay. In kind it is cell-based. In short, it runs like this: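 60×10^5 CCRF-CEM cells treated 2 h with compound at 10 or 50 μM, alone or combined with 10 μM etoposide, then lysed in 1% Sarkosyl. TOP2-DNA covalent complexes detected by ICE assay. Etoposide at 10 and 50 μM served as positive control.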

The target is the same in assay [9]. Description: Poisoning activity at Top2alpha in human CCRF-CEM cells assessed as TOP2-DNA covalent cleavage complex up to 100 uM after 2 hrs by Western blot analysis based ICE assay. In kind it is cell-based. In short, it runs like this:
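ICE assay: 60×10^5 CCRF-CEM cells exposed to compound for 2 h, then lysed in 1% Sarkosyl to detect TOP2–DNA covalent cleavage complexes. Etoposide at 10 and 50 μM served as positive control, with one lane co-treated with 10 μM etoposide.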
A general note: Immunoblotting shows a protein as a band on a membrane.

pIC50: −log10 of the molar value. Calls of active or inactive are those of the source.

T3 sequence (Q9NUW8 whole entry): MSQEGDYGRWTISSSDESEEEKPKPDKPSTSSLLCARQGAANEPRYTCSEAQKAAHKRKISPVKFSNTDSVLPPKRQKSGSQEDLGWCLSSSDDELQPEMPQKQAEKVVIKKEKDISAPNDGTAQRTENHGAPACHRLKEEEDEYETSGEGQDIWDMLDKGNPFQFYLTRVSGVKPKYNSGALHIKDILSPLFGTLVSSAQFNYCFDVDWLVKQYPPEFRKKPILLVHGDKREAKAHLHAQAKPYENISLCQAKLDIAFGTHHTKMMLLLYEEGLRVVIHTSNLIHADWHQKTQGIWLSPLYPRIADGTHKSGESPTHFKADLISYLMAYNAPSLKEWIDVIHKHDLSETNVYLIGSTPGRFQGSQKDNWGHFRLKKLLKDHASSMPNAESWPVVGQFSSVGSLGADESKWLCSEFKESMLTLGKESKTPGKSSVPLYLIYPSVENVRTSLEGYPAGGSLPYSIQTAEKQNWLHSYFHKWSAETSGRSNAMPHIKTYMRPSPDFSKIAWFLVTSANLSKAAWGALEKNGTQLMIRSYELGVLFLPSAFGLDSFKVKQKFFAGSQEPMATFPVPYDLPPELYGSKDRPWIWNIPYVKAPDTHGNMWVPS
DNA topoisomerase 2-alpha (Homo sapiens), sequence (P11388 whole entry): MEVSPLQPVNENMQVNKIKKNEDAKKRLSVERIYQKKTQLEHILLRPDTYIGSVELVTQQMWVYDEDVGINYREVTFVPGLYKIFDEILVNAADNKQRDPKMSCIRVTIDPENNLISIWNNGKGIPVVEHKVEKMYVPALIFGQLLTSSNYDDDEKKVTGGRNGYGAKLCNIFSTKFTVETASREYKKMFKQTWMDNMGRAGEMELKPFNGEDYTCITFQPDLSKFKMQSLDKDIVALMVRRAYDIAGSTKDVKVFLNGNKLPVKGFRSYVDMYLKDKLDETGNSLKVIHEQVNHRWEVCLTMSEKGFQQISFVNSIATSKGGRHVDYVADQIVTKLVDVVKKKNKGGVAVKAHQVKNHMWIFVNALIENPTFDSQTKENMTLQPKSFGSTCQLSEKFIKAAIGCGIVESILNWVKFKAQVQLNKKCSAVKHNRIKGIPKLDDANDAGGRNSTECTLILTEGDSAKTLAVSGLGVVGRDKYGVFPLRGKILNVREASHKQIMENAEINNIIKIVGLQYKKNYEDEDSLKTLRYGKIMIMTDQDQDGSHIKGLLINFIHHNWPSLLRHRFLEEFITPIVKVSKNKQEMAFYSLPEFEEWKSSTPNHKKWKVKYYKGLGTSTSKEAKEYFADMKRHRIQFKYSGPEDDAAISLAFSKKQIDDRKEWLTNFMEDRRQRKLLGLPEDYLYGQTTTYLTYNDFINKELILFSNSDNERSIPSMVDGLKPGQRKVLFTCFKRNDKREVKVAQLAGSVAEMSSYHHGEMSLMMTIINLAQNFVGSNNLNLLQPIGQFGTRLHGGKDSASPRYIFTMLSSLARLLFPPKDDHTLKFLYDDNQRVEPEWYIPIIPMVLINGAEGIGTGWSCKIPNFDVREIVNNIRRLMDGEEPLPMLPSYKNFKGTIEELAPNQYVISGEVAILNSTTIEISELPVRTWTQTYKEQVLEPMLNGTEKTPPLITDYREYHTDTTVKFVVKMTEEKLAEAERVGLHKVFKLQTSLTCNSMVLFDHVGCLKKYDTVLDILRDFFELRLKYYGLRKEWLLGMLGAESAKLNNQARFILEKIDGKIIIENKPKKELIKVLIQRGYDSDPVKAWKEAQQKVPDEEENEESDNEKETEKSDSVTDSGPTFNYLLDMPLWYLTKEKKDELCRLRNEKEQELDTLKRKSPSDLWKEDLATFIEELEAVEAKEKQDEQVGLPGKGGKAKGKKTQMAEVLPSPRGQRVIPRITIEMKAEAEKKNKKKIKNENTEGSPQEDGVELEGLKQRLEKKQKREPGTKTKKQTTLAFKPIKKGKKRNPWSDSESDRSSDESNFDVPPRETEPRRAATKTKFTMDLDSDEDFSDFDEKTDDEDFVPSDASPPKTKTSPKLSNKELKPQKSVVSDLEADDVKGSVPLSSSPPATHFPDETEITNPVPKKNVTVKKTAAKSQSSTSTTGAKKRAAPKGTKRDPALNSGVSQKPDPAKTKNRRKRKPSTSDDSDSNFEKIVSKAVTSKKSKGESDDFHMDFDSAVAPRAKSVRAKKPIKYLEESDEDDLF

By inhibition is commonly meant the change of the read-out against control, counted positive when it falls. One may read the pIC50 as the negative decadic logarithm of the IC50, by convention in mol/L. As for `Cc1oc2c(c1C(=O)Oc1ccccc1)C(=O)c1ncccc1C2=O`, the inhibition was 100% in [1] and “Dose-dependent effect” in assay [5]. In addition, the pIC50 in assay [2] is 5.00; in [4], 4.74. Further, in assay [3], the inhibition result is “inactive”.
Consider `CCOC(=O)c1noc2c1C(=O)c1ncccc1C2=O`, for which the inhibition entry (in [6]; in assay [3]; in the assay filed under Homo sapiens) was “inactive” each time. The inhibition is 100% in [1] and “Dose-dependent effect” in assay [5]. Moreover, the pIC50 is 5.51 in assay [2] and 5.48 in assay [4].
For `Cc1oc2c(c1C(=O)Oc1ccc([N+](=O)[O-])cc1)C(=O)c1ncccc1C2=O`, the pIC50 in assay [7] was 4.32; in assay [4], 4.55.
Take `CCOC(=O)c1noc2c1C(=O)c1cccnc1C2=O`: the inhibition result (in [6]; in [3]; in the assay filed under Homo sapiens) was “inactive” in each case. The figures for the inhibition in assay [1] and in assay [5] were 100% and “Dose-dependent effect”, respectively. Further, the pIC50 was 5.68 in [2] and 5.72 in assay [4]. Besides, in assay [8], the outcome was inactive.
As to `COC(=O)c1sccc1OC(=O)c1c(C)oc2c1C(=O)c1ncccc1C2=O`, the pIC50 in assay [7] is 4.42; in assay [2], 4.62; in assay [4] it was 4.66.
As for `N#Cc1ccc2cc3c(=O)[nH]c(=O)nc-3n(-c3cccc(-c4nnn[nH]4)c3)c2c1`, the inhibition is 100% in assay [1] and “Dose-dependent effect” in [5].
`Cc1oc2c(c1C(=O)OCCCO)C(=O)c1ncccc1C2=O`: the inhibition is 100% in [1] and “Dose-dependent effect” in assay [5]. The results for the pIC50 in [2] and in assay [4] were 4.96 and 4.77, respectively. For the same compound, the inhibition entry in assay [3] was “inactive”.
Regarding `Cc1oc2c(c1C(=O)OCCc1cn(CCC(=O)O)nn1)C(=O)c1ncccc1C2=O`, the pIC50 in assay [2] is 4.80; in assay [4] it was 4.70. The inhibition entry in [3] was “inactive”.
Turning to `Cc1oc2c(c1C(=O)Oc1ccccc1O)C(=O)c1ncccc1C2=O`, the inhibition was 100% in assay [1] and “Dose-dependent effect” in assay [5]. Besides, the pIC50 in [2] was 5.18; in [4] it was 5.12. The inhibition entry in assay [3] was “inactive”.
As to `Cc1oc2c(c1C(=O)OCC(O)CO)C(=O)c1ncccc1C2=O` (configuration not stated), the negative-log IC50 (pIC50) is 4.96 in [2] and 4.70 in assay [4]. Further, in [3], the inhibition entry was “inactive”.
For `Cc1oc2c(c1C(=O)Oc1ccc(Cl)cc1)C(=O)c1ncccc1C2=O` the same measures were 5.12, 4.96 and “inactive”.
As to `Cc1oc2c(c1C(=O)Oc1cccnc1)C(=O)c1ncccc1C2=O`, the pIC50 is 5.11 in assay [2] and 5.06 in assay [4]. In addition, the inhibition entry in assay [3] is “inactive”.
On to `Cc1oc2c(c1C(=O)Oc1cccc(O)c1)C(=O)c1ncccc1C2=O`, for which the inhibition is 100% in [1] and “Dose-dependent effect” in assay [5]. The pIC50 in assay [2] is 5.06; in [4], 4.54. Further, in assay [3], the inhibition entry is “inactive”.
For the compound `Cc1oc2c(c1C(=O)OC[C@@H](O)CO)C(=O)c1ncccc1C2=O`, the inhibition in [1] was 100%; in assay [5] it was “Dose-dependent effect”. Moreover, the values for the pIC50 in assay [2] and in assay [4] were 4.85 and 4.92, respectively. Also, the inhibition result in assay [3] was “inactive”.
For `C#Cc1cccc(OC(=O)c2c(C)oc3c2C(=O)c2ncccc2C3=O)c1`, the negative logarithm of the IC50 (pIC50) in assay [2] was 4.89; in assay [4], 4.37. For the same compound, in assay [3], the inhibition result is “inactive”.
As to `CCOC(=O)c1c(C)oc2c1C(=O)c1ncccc1C2=O`, the inhibition entry (in assay [6]; in [3]; in the assay listed under Homo sapiens) was “inactive” in each case. In addition, the outcome in assay [9] was inactive. The results for the negative-log IC50 (pIC50) in assay [2] and in [4] were 4.66 and 4.96, respectively.
As to `CC(=O)c1c(C)oc2c1C(=O)c1ncccc1C2=O`, the pIC50 in [2] was 4.44; in assay [4] it was 4.46. In [3], the inhibition result was “inactive”.
For `Cc1oc2c(c1C(=O)Oc1ccc(C#N)cc1)C(=O)c1ncccc1C2=O` the same measures were 4.89, 4.82 and “inactive”.
For `Cc1oc2c(c1C(=O)OCCCCCO)C(=O)c1ncccc1C2=O` the same measures were 4.72, 4.35 and “inactive”.
For the compound `Cc1oc2c(c1C(=O)OCCOCCO)C(=O)c1ncccc1C2=O`, the negative-log IC50 (pIC50) was 4.89 in assay [2] and 4.66 in [4]. Besides, the inhibition entry in assay [3] is “inactive”.
Taken in the same sequence, the figures for `Cc1oc2c(c1C(=O)OCCc1cn(CCCO)nn1)C(=O)c1ncccc1C2=O` were 4.14, 4.18 and “inactive”.
For `Cc1oc2c(c1C(=O)OCCC[n+]1ccccc1)C(=O)c1ncccc1C2=O` the same measures were 4.62, 4.49 and “inactive”.
Taken in the same sequence, the figures for `Cc1oc2c(c1C(=O)Oc1ccccc1Cl)C(=O)c1ncccc1C2=O` were 4.85, 5.00 and “inactive”.
`Cc1oc2c(c1C(=O)OCCO)C(=O)c1ncccc1C2=O`: the inhibition is 100% in assay [1] and “Dose-dependent effect” in [5]. For the same compound, the negative logarithm of the IC50 (pIC50) was 5.01 in assay [2] and 4.70 in assay [4]. In assay [3], the inhibition result is “inactive”.
On to `CCOC(=O)c1c(C)oc2c1C(=O)c1cccnc1C2=O`, for which the negative logarithm of the IC50 (pIC50) in [2] was 4.27; in assay [4] it was 4.37. Moreover, the inhibition result in assay [3] was “inactive”.
